Data set [1] has as its system T-24. Kind of data set: Induction of apoptosis in human T24 cells assessed as increase in necrotic cells at 1 uM in presence of light by Annexin V/propidium iodide-stining based flow cytometry. Format: functional, cell-based. In general terms: In flow cytometry, cells or beads pass a laser one at a time.
Data set [2] relates to UMUC3. Kind of data set: Induction of apoptosis in human UM-UC-3 cells assessed as increase in necrotic cells at 1 uM in presence of light by Annexin V/propidium iodide-stining based flow cytometry. Format: functional, cell-based.
In data set [3] the test system is UMUC3. The data set is described as follows: Induction of apoptosis in human UM-UC-3 cells assessed as increase in apoptotic cells at 100 nM in presence of light by Annexin V/propidium iodide-stining based flow cytometry. The class given is functional, cell-based.
Data set [4] has as its system T-24. Kind of data set: Photo-activated cytotoxicity against human T24 cells assessed as reduction in cell viability preincubated for 24 hrs followed by 1 J/cm2 light irradiation and measured after 48 hrs formulated with 2% pluronic F-127 solution by MTT assay. Format: functional, cell-based. The note with it: T-24, light or radiation study. The method, boiled down: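 Cells plated at 10k per well, allowed 24 h to adhere, then PS added in two-fold dilutions from 1 µM top for 24 h. Irradiated at 665 nm, 1.0 J/cm2 at 3.2 mW/cm2. Viability by MTT 48 h after PDT: about 2 h incubation, formazan dissolved in DMSO, absorbance at 570 nm.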
A general note: Tetrazolium assays rely on reduction of a dye to a coloured formazan, in cell work by metabolically active cells.

In data set [5] the test system is UMUC3. The data set is described as follows: Induction of apoptosis in human UM-UC-3 cells assessed as increase in necrotic cells at 100 nM in presence of light by Annexin V/propidium iodide-stining based flow cytometry. Format: functional, cell-based.
Data set [6] relates to T-24. The data set is described as follows: Induction of apoptosis in human T24 cells assessed as increase in apoptotic cells at 100 nM in presence of light by Annexin V/propidium iodide-stining based flow cytometry. Format: functional, cell-based.
Data set [7] relates to UMUC3. The data set is described as follows: Anti-tumor activity against human UM-UC-3 cells xenografted in SCID mouse assessed as tumor cure at 0.47 umol/kg, iv in presence of 135 J/cm2 light irradiation at 24 hrs post injection and measured at day 60. Format: functional. Put shortly:
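UMUC-3 cells implanted in right flank of SCID mice; at 4–5 mm tumors, PS given i.v. at 0.47 µmol/kg. Tumors exposed to 665 nm light, 135 J/cm2 at 75 mW/cm2, 24 h post-injection. Tumor regrowth monitored daily; mice euthanized at >400 mm3; tumor-free status scored at day 60.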
Background: Xenograft models place foreign cells or tissue in a host animal.

For data set [8], the system named is T-24. The data set is described as follows: Induction of apoptosis in human T24 cells assessed as increase in apoptotic cells at 1 uM in presence of light by Annexin V/propidium iodide-stining based flow cytometry. The class given is functional, cell-based.
The subject of data set [9] is UMUC3. The data set is described as follows: Induction of apoptosis in human UM-UC-3 cells assessed as increase in apoptotic cells at 1 uM in presence of light by Annexin V/propidium iodide-stining based flow cytometry. Format: functional, cell-based.
Data set [10] in a line: Induction of singlet oxygen generation in toluene solution in presence of oxygen at 670 nm assessed as decay rate constant of triplet excited state by femtosecond transient absorption spectroscopy. Format: functional.
Data set [11] is described as follows: Induction of singlet oxygen generation in oxygen-saturated toluene solution at 670 nm assessed as decay rate constant of triplet excited state by femtosecond transient absorption spectroscopy. The class given is functional.
A short description of data set [12]: Drug uptake in human T24 cells xenografted in SCID mouse at 0.47 umol/kg formulated with 1% tween 80 solution and measured at 24 hrs post injection by IVIS analysis. The note with it: in vivo. Format: ADME, cell-based, T-24. Put shortly:
(§1)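 SCID mice (3/group) bearing UMUC3 or T24 tumors of 4–5 mm injected with PS at 0.47 µmol/kg in Tween80 or Pluronic F-127. Tumor, liver and skin fluorescence followed by IVIS optical imaging (ex 675 nm, em 720) at several time points including 24 h.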

The subject of data set [13] is UMUC3. The data set is described as follows: Anti-tumor activity against human UM-UC-3 cells xenografted in SCID mouse assessed as tumor necrosis at 0.47 umol/kg, iv in presence of 135 J/cm2 light irradiation at 24 hrs post injection and measured at 72 hrs post light exposure. Format: functional, organism-based.
Data set [14] can be described thus: Induction of singlet oxygen generation in Ar-saturated toluene solution at 670 nm assessed as decay rate constant of triplet excited state by femtosecond transient absorption spectroscopy. The class given is functional.
Data set [15] can be described thus: Induction of singlet oxygen generation in oxygen-free toluene solution at 670 nm assessed as decay rate constant of triplet excited state by femtosecond transient absorption spectroscopy. Format: functional.
Data set [16] in a line: Drug uptake in human UM-UC-3 cells xenografted in SCID mouse at 0.47 umol/kg formulated with 1% tween 80 solution and measured at 24 hrs post injection by IVIS analysis. The class given is ADME, cell-based, UMUC3. The note with it: in vivo. Put shortly: as §1
The nature of data set [17]: Drug uptake in human UM-UC-3 cells xenografted in SCID mouse at 0.47 umol/kg formulated with 2% pluronic F-127 solution and measured at 24 hrs post injection by IVIS analysis. The class given is ADME, cell-based, UMUC3. The note with it: in vivo. The method, boiled down: as §1
Data set [18] is described as follows: Induction of singlet oxygen generation assessed as energy transfer from the triplet chlorins to oxygen by femtosecond transient absorption spectroscopy. Format: functional.
A short description of data set [19]: Drug uptake in human T24 cells xenografted in SCID mouse at 0.47 umol/kg formulated with 2% pluronic F-127 solution and measured at 24 hrs post injection by IVIS analysis. The note with it: in vivo. Format: ADME, cell-based, T-24. Put shortly: as §1

Calls of active or inactive are those of the source. The calls are words filed in the database; no cut-off is given here.

Turning to `CCC1=C(C)c2cc3[nH]c(cc4nc(c5c6[nH]c(cc1n2)c(C)c6C(=O)C5)[C@@H](CCC(=O)OC)[C@@H]4C)c(C)c3C(C)OCc1cccc(I)c1` (stereo not given in full), the outcome in data set [1], in data set [2], in data set [3], in [5], in data set [8] and in data set [9] was Active. Also, the half-maximal inhibitory concentration (IC50) in data set [4] turned out to be 178 nM. The result in [6] was inactive. The Activity in [7] is 20%.

Turning to `CCC1=C(C)c2cc3[nH]c(cc4nc(c5c6[nH]c(cc1n2)c(C)c6C(=O)C5)[C@@H](CCC(=O)NCc1cccc(I)c1)[C@@H]4C)c(C)c3C(C)OCc1cccc(C#Cc2cccc(Nc3ncnc4cc(OCCOC)c(OCCOC)cc34)c2)c1` (stereo not given in full), the K was 0.634 ×10⁶ /s in data set [10]; 6.34 ×10⁵ /s in [11]; 4.27 ×10⁴ /s in data set [14]; 4.27 ×10⁴ /s in data set [15]; 3.17 ×10⁹ /M/s in data set [18]. In addition, the Drug uptake result in data set [12], in data set [16], in [17] and in data set [19] was “Active” in each case. Moreover, the outcome in data set [13] was inactive. Besides, the IC50 in data set [4] turned out to be 1260 nM.

The IC50 is the point on the concentration scale where inhibition reaches its midpoint.

Values taken from ChEMBL document CHEMBL4400542, “Epidermal Growth Factor Receptor-Targeted Multifunctional Photosensitizers for Bladder Cancer Imaging and Photodynamic Therapy” (J Med Chem, 2019).
